# Reference: ChEMBL document CHEMBL1151206, “Glycosidase-inhibiting pyrrolidines and pyrrolizidines with a long side chain in Scilla peruviana” (J Nat Prod, 2004)
# What was measured:
# [1] = Inhibition of almond beta-glucosidase by spectrophotometry; parameters: species or system Prunus dulcis
# Outline: (§1)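 Commercial enzyme assayed with the matching p-nitrophenyl glycoside (2 mM) in a 1 mL reaction, at pH 5.0 for the C. saccharolyticum and almond beta-glucosidases, pH 6.8 for bovine liver beta-galactosidase and pH 6.8 for yeast alpha-glucosidase. The reaction was stopped with 2 mL of 400 mM Na2CO3 and released p-nitrophenol was read at 400 nm. IC50 was determined.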
# [2] = target: Alpha-galactosidase (Coffea arabica) (UniProt Q42656); experiment: Inhibition of coffee bean alpha-galactosidase at 1000 uM by spectrophotometry
# Chain of Alpha-galactosidase (Coffea arabica) (Q42656 16-378 limits assumed): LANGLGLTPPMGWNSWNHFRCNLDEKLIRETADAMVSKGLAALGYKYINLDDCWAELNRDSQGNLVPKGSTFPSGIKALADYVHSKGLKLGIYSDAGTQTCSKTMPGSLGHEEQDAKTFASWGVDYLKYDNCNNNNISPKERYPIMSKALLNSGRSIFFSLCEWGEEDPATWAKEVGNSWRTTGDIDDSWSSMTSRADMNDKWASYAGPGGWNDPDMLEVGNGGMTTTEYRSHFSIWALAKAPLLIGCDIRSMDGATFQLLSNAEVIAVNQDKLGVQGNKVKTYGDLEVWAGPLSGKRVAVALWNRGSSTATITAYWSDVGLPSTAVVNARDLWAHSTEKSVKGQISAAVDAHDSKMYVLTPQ
# Outline: (§2)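 Commercial enzymes (P. decumbens alpha-L-rhamnosidase at pH 4.5, bovine epididymis alpha-L-fucosidase at pH 5.5, coffee bean alpha-galactosidase at pH 6.5) were incubated with 2 mM p-nitrophenyl glycoside in a 1 mL reaction. The reaction was stopped with 2 mL of 400 mM Na2CO3 and p-nitrophenol was read at 400 nm.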
# Rattus norvegicus [3] = species: Rattus norvegicus; experiment: Inhibition of rat epididymis alpha-mannosidase at 1000 uM by spectrophotometry
# Outline: (§3)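 Enzyme source was rat epididymal fluid purified from epididymis, assayed at pH 5.2 with 2 mM of the relevant p-nitrophenyl glycoside in a 1 mL reaction. The reaction was stopped with 2 mL of 400 mM Na2CO3 and p-nitrophenol was measured at 400 nm.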
# [4] = target: T1, Beta-mannosidase (Rattus norvegicus) (UniProt Q4FZV0); experiment: Inhibition of rat epididymis beta-mannosidase at 1000 uM by spectrophotometry
# T1 sequence (whole entry): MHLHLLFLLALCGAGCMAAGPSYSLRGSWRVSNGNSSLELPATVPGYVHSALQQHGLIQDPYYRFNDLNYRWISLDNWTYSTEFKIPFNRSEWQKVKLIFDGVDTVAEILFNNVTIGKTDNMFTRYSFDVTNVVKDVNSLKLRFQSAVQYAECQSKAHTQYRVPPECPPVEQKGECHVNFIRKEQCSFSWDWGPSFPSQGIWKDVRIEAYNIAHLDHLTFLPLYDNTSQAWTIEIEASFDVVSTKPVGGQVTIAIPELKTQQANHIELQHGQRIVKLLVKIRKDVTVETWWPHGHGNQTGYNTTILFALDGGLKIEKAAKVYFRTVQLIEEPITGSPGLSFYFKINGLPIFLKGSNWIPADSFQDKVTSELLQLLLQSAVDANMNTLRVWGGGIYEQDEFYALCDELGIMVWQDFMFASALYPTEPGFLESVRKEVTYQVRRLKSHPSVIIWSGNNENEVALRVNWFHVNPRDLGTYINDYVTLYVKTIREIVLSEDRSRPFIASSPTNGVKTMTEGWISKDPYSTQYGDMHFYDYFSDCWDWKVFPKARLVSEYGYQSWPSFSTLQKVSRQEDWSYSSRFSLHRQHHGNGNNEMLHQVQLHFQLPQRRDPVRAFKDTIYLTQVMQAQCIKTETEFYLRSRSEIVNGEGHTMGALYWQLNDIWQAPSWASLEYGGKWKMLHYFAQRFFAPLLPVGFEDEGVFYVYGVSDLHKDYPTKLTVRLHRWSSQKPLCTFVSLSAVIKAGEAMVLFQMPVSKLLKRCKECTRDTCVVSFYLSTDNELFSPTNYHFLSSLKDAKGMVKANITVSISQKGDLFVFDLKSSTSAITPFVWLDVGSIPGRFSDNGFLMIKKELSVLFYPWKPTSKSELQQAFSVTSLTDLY
# Penicillium decumbens = experiment: Inhibition of Penicillium decumbens alpha-L-rhamnosidase at 1000 uM by spectrophotometry; outline: as §2
# [5] = Inhibition of rice alpha-glucosidase by spectrophotometry; parameters: species or system Oryza sativa
# [6] = Inhibition of yeast alpha-glucosidase by spectrophotometry; parameters: species or system Saccharomyces cerevisiae; outline: as §1
# [7] = Inhibition of Caldocellum saccharolyticum beta-glucosidase by spectrophotometry; parameters: species or system Caldicellulosiruptor saccharolyticus; outline: as §1
# Beta-galactosidase = target: T2, Beta-galactosidase (Bos taurus, UniProt Q58D55); experiment: Inhibition of bovine liver beta-galactosidase by spectrophotometry; outline: as §1
# T2 sequence (Q58D55 whole entry): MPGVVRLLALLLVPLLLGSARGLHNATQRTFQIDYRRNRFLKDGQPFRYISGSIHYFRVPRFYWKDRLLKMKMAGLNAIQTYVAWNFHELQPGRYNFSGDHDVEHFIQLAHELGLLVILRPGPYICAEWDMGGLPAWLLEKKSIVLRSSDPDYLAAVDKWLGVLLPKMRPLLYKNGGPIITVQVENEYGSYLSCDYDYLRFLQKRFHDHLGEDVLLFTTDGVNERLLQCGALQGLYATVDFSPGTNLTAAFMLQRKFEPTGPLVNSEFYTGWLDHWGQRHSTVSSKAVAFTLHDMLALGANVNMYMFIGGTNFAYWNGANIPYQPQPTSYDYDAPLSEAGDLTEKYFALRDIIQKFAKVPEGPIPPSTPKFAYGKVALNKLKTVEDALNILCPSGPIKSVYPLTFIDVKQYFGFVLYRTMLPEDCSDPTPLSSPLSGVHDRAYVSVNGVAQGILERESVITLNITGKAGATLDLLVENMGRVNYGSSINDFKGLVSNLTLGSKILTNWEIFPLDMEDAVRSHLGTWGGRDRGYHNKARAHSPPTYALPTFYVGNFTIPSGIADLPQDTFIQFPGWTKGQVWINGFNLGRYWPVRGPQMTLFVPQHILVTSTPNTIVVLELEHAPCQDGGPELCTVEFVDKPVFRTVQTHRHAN
# Rattus norvegicus [8] = species: Rattus norvegicus; experiment: Inhibition of rat epididymis beta-galactosidase at 1000 uM by spectrophotometry; outline: as §3
# [9] = target: T3, Tissue alpha-L-fucosidase (Bos taurus) (UniProt Q2KIM0); experiment: Inhibition of bovine epididymis alpha-L-fucosidase at 1000 uM by spectrophotometry; outline: as §2
# T3 sequence (whole entry): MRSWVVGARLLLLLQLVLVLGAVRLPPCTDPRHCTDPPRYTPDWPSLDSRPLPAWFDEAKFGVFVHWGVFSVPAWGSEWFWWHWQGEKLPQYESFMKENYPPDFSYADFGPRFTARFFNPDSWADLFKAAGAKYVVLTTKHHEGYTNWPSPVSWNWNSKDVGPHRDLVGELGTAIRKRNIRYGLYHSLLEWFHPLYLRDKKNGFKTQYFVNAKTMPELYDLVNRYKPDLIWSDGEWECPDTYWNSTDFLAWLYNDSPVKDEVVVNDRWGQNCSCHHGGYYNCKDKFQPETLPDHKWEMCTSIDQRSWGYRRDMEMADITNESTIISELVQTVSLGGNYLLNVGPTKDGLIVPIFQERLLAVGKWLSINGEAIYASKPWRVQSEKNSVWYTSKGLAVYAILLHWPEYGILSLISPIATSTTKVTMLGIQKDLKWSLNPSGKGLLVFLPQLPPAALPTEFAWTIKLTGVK
# [10] = target: T4, Lysosomal acid glucosylceramidase (Homo sapiens) (UniProt P04062); experiment: Inhibition of human placental beta-glucocerebrosidase at 1000 uM by spectrophotometry
# T4 sequence (whole entry): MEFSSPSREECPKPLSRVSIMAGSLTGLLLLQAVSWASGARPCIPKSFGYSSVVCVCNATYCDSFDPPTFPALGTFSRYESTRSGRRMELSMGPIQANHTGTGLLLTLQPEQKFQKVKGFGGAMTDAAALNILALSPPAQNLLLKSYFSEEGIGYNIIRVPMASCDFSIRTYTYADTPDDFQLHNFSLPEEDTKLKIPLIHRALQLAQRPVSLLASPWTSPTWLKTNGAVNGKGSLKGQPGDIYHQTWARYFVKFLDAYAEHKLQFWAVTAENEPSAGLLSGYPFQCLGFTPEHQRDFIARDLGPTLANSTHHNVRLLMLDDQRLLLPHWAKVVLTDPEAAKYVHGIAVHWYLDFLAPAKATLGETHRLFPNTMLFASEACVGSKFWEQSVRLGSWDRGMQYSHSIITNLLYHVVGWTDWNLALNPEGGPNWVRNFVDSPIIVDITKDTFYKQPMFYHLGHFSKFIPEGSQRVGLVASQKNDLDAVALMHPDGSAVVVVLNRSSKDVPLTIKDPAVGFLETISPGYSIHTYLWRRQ
# [11] = test system: maltase-glucoamylase (Rattus norvegicus); experiment: Inhibition of rat intestinal maltase at 1000 uM by spectrophotometry
# Oryza sativa = experiment: Inhibition of rice alpha-glucosidase at 1000 uM by spectrophotometry
# Prunus dulcis = experiment: Inhibition of almond beta-glucosidase at 1000 uM by spectrophotometry
# [12] = target: T5, Lysosomal acid glucosylceramidase (Homo sapiens, UniProt P04062); experiment: Inhibition of human placental beta-glucocerebrosidase by spectrophotometry
# T5 sequence (P04062 whole entry): T4 sequence (whole entry)
# Outline: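 Human placental beta-glucocerebrosidase (Ceredase) was assayed at pH 5.5 with 2 mM p-nitrophenyl glycoside substrate in a 1 mL reaction. The reaction was stopped with 2 mL of 400 mM Na2CO3 and released p-nitrophenol was read at 400 nm.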
# Beta-mannosidase = target: T6, Beta-mannosidase (Rattus norvegicus, UniProt Q4FZV0); experiment: Inhibition of rat epididymis beta-mannosidase by spectrophotometry; outline: as §3
# T6 sequence (Q4FZV0 whole entry): T1 sequence (whole entry)
# [13] = Inhibition of rat epididymis alpha-mannosidase by spectrophotometry
# Outline: (§4)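 Substrate was the matching p-nitrophenyl glycoside at 2 mM. Penicillium decumbens α-L-rhamnosidase was run at pH 4.5. α-Mannosidase came from purified rat epididymal fluid and was run at pH 5.2. Reactions were stopped with 400 mM Na2CO3, and released p-nitrophenol was read at 400 nm.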
# [14] = Inhibition of Penicillium decumbens alpha-L-rhamnosidase by spectrophotometry; outline: as §4
# [15] = target: T7, Beta-galactosidase (Bos taurus) (UniProt Q58D55); experiment: Inhibition of bovine liver beta-galactosidase at 1000 uM by spectrophotometry
# T7 sequence (whole entry): T2 sequence (Q58D55 whole entry)
# Saccharomyces cerevisiae = experiment: Inhibition of yeast alpha-glucosidase at 1000 uM by spectrophotometry
IC50 [1] [µM],inhibition [2] [%],inhibition (Rattus norvegicus [3]) [%],inhibition (Penicillium decumbens) [%],IC50 [5] [µM],IC50 [6] [µM],IC50 [7] [µM],IC50 (Beta-galactosidase) [µM],inhibition (Rattus norvegicus [8]) [%],inhibition [9] [%],SMILES,inhibition [10] [%],also measured
0.01,,,,,,,,,,OC[C@H]1N[C@H](C(O)CCC[C@@H]2CCC[C@]3(CCCCO3)O2)[C@@H](O)[C@@H]1O (some centres not stated),,
0.01,,,,,,,,,,OC[C@H]1N[C@H]([C@H](O)CCCC[C@@H]2CCC[C@]3(CCCO3)O2)[C@@H](O)[C@@H]1O,,
25.4,< 50,< 50,< 50,390,650,11.4,920,< 50,< 50,OCC(O)CC(O)[C@@H]1CC[C@@H]2[C@H](O)[C@H](O)[C@@H](CO)N21 (some centres not stated),< 50,inhibition [4]: < 50%; inhibition [11]: < 50%
0.01,,,,,,,,,,O=C(CCCCCCC[C@@H](O)[C@H]1N[C@H](CO)[C@@H](O)[C@@H]1O)CCCCO[C@@H]1O[C@H](CO)[C@@H](O)[C@H](O)[C@H]1O,,
6.6,< 50,< 50,< 50,265,220,0.08,0.09,< 50,< 50,OCC(O)CCCCC(O)CC(O)CCC[C@@H](O)[C@H]1N[C@H](CO)[C@@H](O)[C@@H]1O (some centres not stated),,IC50 [12]: 970 µM; IC50 (Beta-mannosidase): 9.3 µM
0.01,,,,,,,,,,O=C(CCCO)CCCCCCCC[C@@H](O)[C@H]1N[C@H](CO)[C@@H](O)[C@@H]1O,,
120,< 50,< 50,< 50,650,630,20,130,< 50,< 50,CC(O)[C@@H](O)[C@H]1N[C@H](CO)[C@@H](O)[C@@H]1O (some centres not stated),< 50,IC50 (Beta-mannosidase): 150 µM; inhibition [11]: < 50%
,,,,,,3.2,4.4,,,OC[C@@H](O)[C@H]1N[C@H](CO)[C@@H](O)[C@@H]1O,,
0.01,,,,,,,,,,O=C(CCCCCCCC[C@@H](O)[C@H]1N[C@H](CO)[C@@H](O)[C@@H]1O)CCCO[C@@H]1O[C@H](CO)[C@@H](O)[C@H](O)[C@H]1O,,
0.01,,,,,,,,,,O=C(CCCCO)CCCCCCC[C@@H](O)[C@H]1N[C@H](CO)[C@@H](O)[C@@H]1O,,
,< 50,< 50,< 50,210,100,700,260,< 50,< 50,CC(O)C[C@H]1N[C@H](CO)[C@@H](O)[C@@H]1O (some centres not stated),< 50,IC50 (Beta-mannosidase): 610 µM; inhibition (Prunus dulcis): < 50%

SMILES,IC50 [1] [µM],inhibition [2] [%],inhibition (Rattus norvegicus [3]) [%],inhibition (Penicillium decumbens) [%],IC50 [5] [µM],IC50 [6] [µM],IC50 [7] [µM],IC50 (Beta-galactosidase) [µM],inhibition (Rattus norvegicus [8]) [%],inhibition [9] [%],inhibition [10] [%],also measured
CC(O)CC[C@@H]1C[C@@H](O)[C@@H]2[C@@H](O)[C@H](O)[C@@H](CO)N12 (some centres not stated),,< 50,< 50,< 50,,6.6,200,320,< 50,< 50,< 50,inhibition [4]: < 50%; inhibition (Oryza sativa): < 50%; inhibition (Prunus dulcis): < 50%; inhibition [11]: < 50%
CC(O)CC(O)[C@@H]1CC[C@@H]2[C@H](O)[C@H](O)[C@@H](CO)N21 (some centres not stated),9.5,< 50,,,300,3.6,5.1,830,< 50,< 50,< 50,inhibition [4]: < 50%; IC50 [13]: 680 µM; IC50 [14]: 180 µM
CC(O)CC[C@@H]1CC[C@@H]2[C@@H](O)[C@H](O)[C@@H](CO)N12 (some centres not stated),49,< 50,< 50,< 50,,,136,,< 50,< 50,< 50,inhibition [15]: < 50%; inhibition [4]: < 50%; inhibition (Oryza sativa): < 50%; inhibition (Saccharomyces cerevisiae): < 50%; inhibition [11]: < 50%
OC[C@@H]1[C@@H](O)[C@H](O)[C@H]2[C@H](O)CCN21,,,,,,95,,,,,,
